Measured values taken from ChEMBL document CHEMBL2424551, “Synthesis, in vitro evaluation and molecular modelling of naphthalimide analogue as anticancer agents” (2013).

Key:
Format in all cases: functional
KM12 = experiment: Growth inhibition of human KM12 cells at 10 uM after 48 hrs by SRB assay; conditions: KM12, 48 h, read-out: GI
Method in brief: (§1)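 Cells grown in RPMI 1640 with 5% FBS and 2 mM L-glutamine, plated at 5000–40,000 cells/well by doubling time and preincubated 24 h (37 °C, 5% CO2); a time-zero plate is TCA-fixed. Single dose added, then 48 h incubation. Fixed with cold TCA, stained with 0.4% SRB, dye solubilized in 10 mM Tris base, absorbance at 515 nm; percent growth vs time-zero and untreated control.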

MDA-MB-435 = experiment: Growth inhibition of human MDA-MB-435 cells at 10 uM after 48 hrs by SRB assay; conditions: MDA-MB-435, 48 h, read-out: GI; method in brief: as §1
OVCAR-5 = experiment: Growth inhibition of human OVCAR5 cells at 10 uM after 48 hrs by SRB assay; conditions: OVCAR-5, 48 h, read-out: GI; method in brief: as §1
U-251 = experiment: Growth inhibition of human U251 cells at 10 uM after 48 hrs by SRB assay; conditions: U-251, 48 h, read-out: GI
Method in brief: (§2)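 NCI 60-cell-line screen with a single 10 µM dose. Cells are grown in RPMI 1640 with 5% FBS and 2 mM L-glutamine, plated at 5000–40,000 cells/well according to doubling time, and preincubated 24 h at 37 °C, 5% CO2; time-zero plates are TCA-fixed at that point. Drug exposure is 48 h. Adherent cells are fixed with cold TCA, stained with 0.4% SRB in 1% acetic acid and read at 515 nm. Percent growth is calculated relative to time-zero and untreated controls and reported as GI%.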

SN12C = experiment: Growth inhibition of human SN12C cells at 10 uM after 48 hrs by SRB assay; conditions: read-out: GI; method in brief: as §2
LOX IMVI = experiment: Growth inhibition of human LOXIMVI cells at 10 uM after 48 hrs by SRB assay; conditions: read-out: GI; method in brief: as §1
T47D = experiment: Growth inhibition of human T47D cells at 10 uM after 48 hrs by SRB assay; conditions: read-out: GI; method in brief: as §2
SW-620 = experiment: Growth inhibition of human SW620 cells at 10 uM after 48 hrs by SRB assay; conditions: SW-620, 48 h, read-out: GI; method in brief: as §2
TK-10 = experiment: Growth inhibition of human TK10 cells at 10 uM after 48 hrs by SRB assay; conditions: TK-10, 48 h, read-out: GI; method in brief: as §2
HT-29 = experiment: Growth inhibition of human HT-29 cells at 10 uM after 48 hrs by SRB assay; conditions: HT-29, 48 h, read-out: GI; method in brief: as §1
HOP-62 = experiment: Growth inhibition of human HOP62 cells at 10 uM after 48 hrs by SRB assay; conditions: HOP-62, 48 h, read-out: GI; method in brief: as §1
HCT-116 = experiment: Growth inhibition of human HCT116 cells at 10 uM after 48 hrs by SRB assay; conditions: HCT-116, 48 h, read-out: GI; method in brief: as §1
MCF7 = experiment: Growth inhibition of human MCF7 cells at 10 uM after 48 hrs by SRB assay; conditions: MCF7, 48 h, read-out: GI; method in brief: as §1
BT-549 = experiment: Growth inhibition of human BT549 cells at 10 uM after 48 hrs by SRB assay; conditions: BT-549, 48 h, read-out: GI; method in brief: as §1
Malme-3M = experiment: Growth inhibition of human MALME-3M cells at 10 uM after 48 hrs by SRB assay; conditions: read-out: GI; method in brief: as §1
SNB-19 = experiment: Growth inhibition of human SNB19 cells at 10 uM after 48 hrs by SRB assay; conditions: SNB-19, 48 h, read-out: GI; method in brief: as §2
NCI-H460 = experiment: Growth inhibition of human NCI-H460 cells at 10 uM after 48 hrs by SRB assay; conditions: NCI-H460, 48 h, read-out: GI; method in brief: as §1
NCI-H522 = experiment: Growth inhibition of human NCI-H522 cells at 10 uM after 48 hrs by SRB assay; conditions: NCI-H522, 48 h, read-out: GI; method in brief: as §1
Hs-578T = experiment: Growth inhibition of human Hs578T cells at 10 uM after 48 hrs by SRB assay; conditions: read-out: GI; method in brief: as §1
OVCAR-8 = experiment: Growth inhibition of human OVCAR8 cells at 10 uM after 48 hrs by SRB assay; conditions: OVCAR-8, 48 h, read-out: GI; method in brief: as §1
[1] = Growth inhibition of human EKVX cells at 10 uM after 48 hrs by SRB assay; conditions: read-out: GI; method in brief: as §1
SK-MEL-5 = experiment: Growth inhibition of human SK-MEL-5 cells at 10 uM after 48 hrs by SRB assay; conditions: SK-MEL-5, 48 h, read-out: GI; method in brief: as §1
786-0 = experiment: Growth inhibition of human 786-0 cells at 10 uM after 48 hrs by SRB assay; conditions: 786-0, 48 h, read-out: GI; method in brief: as §1
HL-60(TB) = experiment: Growth inhibition of human HL-60(TB) cells at 10 uM after 48 hrs by SRB assay; conditions: HL-60, 48 h, read-out: GI
Method in brief: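 Single-concentration pass across the 60-line panel in RPMI 1640 with 5% FBS. Cells preincubated 24 h, then exposed 48 h at 37 °C, 5% CO2. Read by SRB staining with absorbance at 515 nm. Percent growth is taken relative to time-zero and untreated controls and reported as percent growth inhibition (GI %).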

O=c1c2cccc3c(N4CCOCC4)ccc(c32)c2nc3ccccc3n12
inhibition of growth at 10 µM (KM12): 21.9% | inhibition of growth at 10 µM (MDA-MB-435): < 20% | inhibition of growth at 10 µM (OVCAR-5): < 20% | inhibition of growth at 10 µM (U-251): < 20% | inhibition of growth at 10 µM (SN12C): < 20% | inhibition of growth at 10 µM (LOX IMVI): < 20% | inhibition of growth at 10 µM (T47D): 61.9% | inhibition of growth at 10 µM (SW-620): < 20% | inhibition of growth at 10 µM (TK-10): 28.2% | inhibition of growth at 10 µM (HT-29): < 20% | inhibition of growth at 10 µM (HOP-62): < 20% | inhibition of growth at 10 µM (HCT-116): < 20% | inhibition of growth at 10 µM (MCF7): 76% | inhibition of growth at 10 µM (BT-549): < 20% | inhibition of growth at 10 µM (Malme-3M): < 20% | inhibition of growth at 10 µM (SNB-19): < 20% | inhibition of growth at 10 µM (NCI-H460): < 20% | inhibition of growth at 10 µM (NCI-H522): < 20% | inhibition of growth at 10 µM (Hs-578T): 59.8% | inhibition of growth at 10 µM (OVCAR-8): < 20% | inhibition of growth at 10 µM [1]: 61.7% | inhibition of growth at 10 µM (SK-MEL-5): 26.6% | inhibition of growth at 10 µM (786-0): < 20% | inhibition of growth at 10 µM (HL-60(TB)): < 20%

O=c1c2cccc3c(N4CCCC4)ccc(c32)c2nc3ccccc3n12
inhibition of growth at 10 µM (KM12): < 20% | inhibition of growth at 10 µM (MDA-MB-435): < 20% | inhibition of growth at 10 µM (OVCAR-5): < 20% | inhibition of growth at 10 µM (U-251): 35.3% | inhibition of growth at 10 µM (SN12C): 35.2% | inhibition of growth at 10 µM (LOX IMVI): 48.3% | inhibition of growth at 10 µM (T47D): 27.9% | inhibition of growth at 10 µM (SW-620): 40.5% | inhibition of growth at 10 µM (TK-10): < 20% | inhibition of growth at 10 µM (HT-29): 22.2% | inhibition of growth at 10 µM (HOP-62): 33.9% | inhibition of growth at 10 µM (HCT-116): 45.3% | inhibition of growth at 10 µM (MCF7): 50% | inhibition of growth at 10 µM (BT-549): 28.8% | inhibition of growth at 10 µM (Malme-3M): 29.6% | inhibition of growth at 10 µM (SNB-19): 24% | inhibition of growth at 10 µM (NCI-H460): 83.9% | inhibition of growth at 10 µM (NCI-H522): 28.9% | inhibition of growth at 10 µM (Hs-578T): 32.8% | inhibition of growth at 10 µM (OVCAR-8): 34% | inhibition of growth at 10 µM [1]: 24.1% | inhibition of growth at 10 µM (SK-MEL-5): 35.5% | inhibition of growth at 10 µM (786-0): < 20% | inhibition of growth at 10 µM (HL-60(TB)): 28%
